Laboratory results reported in publication PMC3466390 (Biomaterials, 2012).
Entries after “also recorded” stand apart in the source; their conditions may differ.

Legend:
E. coli (ATCC 25922) = experiment: Antibacterial assay on hydrogel surfaces; assay type: cell-based, Escherichia coli; details: 0.5, 1, 1.5 and 2 wt% hydrogels, 10^5 CFU/dm^2, 24 h, 37°C, n=3
How it was run: (§1)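 Gels (0.5–2 wt%) formed in wells by mixing peptide stocks in sterile water 1:1 with BTP buffer (100 mM, 300 mM NaCl, pH 7.4). They were held 3 h at 37°C, then equilibrated overnight under BTP (50 mM, 150 mM NaCl, pH 7.4), and the buffer was removed. Bacteria were grown overnight on blood agar, applied at 10^4 CFU/mL in TSB, and incubated 24 h at 37°C, with bare plastic as control. After a TSB wash, OD625 of the overlying solution was corrected for dilution and scattering. % non-viable = [1 − OD surface/OD control]×100; triplicate.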

S. aureus (ATCC 25923) = experiment: Antibacterial assay on hydrogel surfaces; assay type: cell-based, Staphylococcus aureus; details: 0.5, 1, 1.5 and 2 wt% hydrogels, 10^5 CFU/dm^2, 24 h, 37°C, n=3
How it was run: as §1

[1] = tested on: P. aeruginosa (ATCC 27853); experiment: Antibacterial assay on hydrogel surfaces; assay type: cell-based, Pseudomonas aeruginosa; details: 10^5 CFU/dm^2, 24 h, 37°C, n=3
How it was run: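 Peptide stocks in sterile water were mixed 1:1 with BTP (100 mM, 300 mM NaCl, pH 7.4) to gel, held 3 h at 37°C, then equilibrated overnight under BTP (50 mM, 150 mM NaCl, pH 7.4), which was then removed. Blood-agar-grown bacteria (18-20 h) at 10⁴ CFU/mL in TSB were applied to the gel surface for 24 h at 37°C. OD625 was compared with bare polystyrene: % non-viable = [1 − OD surface/OD control]×100.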

[2] = tested on: human red blood cells (hRBCs); assay type: cell-based
P. aeruginosa = assay type: cell-based
E. coli [3] = experiment: Atomic force microscopy imaging of bacteria on gel; assay type: cell-based, Escherichia coli; details: 2 wt% hydrogel, 2 h incubation, 37°C
E. coli [4] = experiment: Antibacterial assay in the presence of Ca2+; assay type: cell-based, Escherichia coli; details: 1 wt% hydrogel, 0, 0.1, 1, 10 and 20 mM Ca2+, 37°C, CFU count, n=3
S. aureus = experiment: Antibacterial assay in the presence of Ca2+; assay type: cell-based, Staphylococcus aureus; details: 1 wt% hydrogel, 0, 0.1, 1, 10 and 20 mM Ca2+, 37°C, CFU count, n=3
[5] = Oscillatory rheology of hydrogels; assay type: physicochemical; details: 1 wt% gel, 0.2% strain
How it was run: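 A 2 wt% peptide solution in chilled water was mixed with an equal volume of BTP (100 mM, 300 mM NaCl, pH 7.4). It was loaded on a 25 mm parallel plate at 5°C with a 0.5 mm gap, then ramped to 37°C over 100 s. G′ and G″ were followed by a 1 h time sweep at 6 rad/s and 0.2% strain. For recovery, 1000% strain was applied for 30 s at 6 rad/s, followed by a second 1 h sweep.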

[6] = CD spectroscopy of folding and self-assembly; assay type: physicochemical
How it was run: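 Peptides were measured at 1 wt% in chilled water, or as chilled 2 wt% aqueous stock mixed 1:1 with BTP stock (100 mM, 300 mM NaCl, pH 7.4) and left to gel in the cell. Scans ran 200–260 nm at 37°C in a 0.1 mm quartz cell. Mean residue ellipticity was [θ] = (θobs/10lc)/r.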

Substance	antibacterial activity of hydrogel surface against E. coli, in words (E. coli (ATCC 25922))	antibacterial activity of hydrogel surface against S. aureus, in words (S. aureus (ATCC 25923))	antibacterial activity of hydrogel surface against P. aeruginosa, in words ([1]; 0.5 wt% hydrogel)	antibacterial activity of hydrogel surface against P. aeruginosa, in words ([1]; 1.5 wt% hydrogel)	antibacterial activity of hydrogel surface against P. aeruginosa, in words ([1]; 2 wt% hydrogel)	hemolytic activity [2]	live-dead result at the gel surface (cytostatic or cytotoxic) (P. aeruginosa)	live-dead result at the gel surface, short incubation, compared with 24 h (P. aeruginosa; 2 wt% hydrogel, 2 h incubation)	morphology of E. coli on gel surface by AFM (E. coli [3])	antibacterial activity (percent non-viable bacteria) in the presence of Ca2+ (E. coli [4])	antibacterial activity (percent non-viable bacteria) in the presence of Ca2+ (S. aureus)	storage modulus (G') ([5]; 50 mM BTP, 150 mM NaCl, pH 7.4, 37°C, after 1 h, 6 rad/s)	recovery of initial mechanical rigidity after shear-thinning ([5]; 37°C, 1000% strain for 30 s, then 1 h at 6 rad/s)	hemolytic activity as a function of wt% [2]	folding/assembly state by CD ([6]; 1 wt% peptide in BTP buffer with NaCl, pH 7.4, 37°C)	folding/assembly state by CD ([6]; 1 wt% peptide in water, 37°C)
VKVRVRVRV^DPPTRVRVRVKV [PEP6R]	inhibit E. coli and S. aureus proliferation at all weight percentages; also recorded: quantitatively kills E. coli at all weight percents tested	inhibit E. coli and S. aureus proliferation at all weight percentages	only marginally active	extremely potent	extremely potent	low hemolytic activity	cytotoxic	identical	membrane surface has collapsed and appears highly punctated	progressively attenuated with increasing concentrations of Ca^2+	progressively attenuated with increasing concentrations of Ca^2+	increase in mechanical rigidty	about 90%			
VRVRVRVRV^DPPTRVRVRVRV-NH2 [PEP8R]	capable of inhibiting both E. coli and S. aureus proliferation, irrespective of the peptide weight percentage used	capable of inhibiting both E. coli and S. aureus proliferation, irrespective of the peptide weight percentage used				about 25%								decreases in a concentration dependent manner	folded and assembled into β-sheet structures	unfolded peptide
